This is an account of results in ChEMBL document CHEMBL2331153, “Structural investigation and biological activity of sesquiterpene lactones from the traditional Chinese herb Inula racemosa” (J Nat Prod, 2013).

In brackets after ≈: the same amount, converted by molar mass. Activity calls are given as the source filed them. No cut-off for these calls is given here.

Holding throughout (assay type): functional, cell-based
In one assay the test system is HT-1080. Kind of assay: Antiproliferative activity against human HT1080 cells assessed as inhibition of cell proliferation after 72 hrs by CCK8 assay. The following applies: HT-1080, 72 h. Put shortly:
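HT1080 fibrosarcoma cells cultured in alpha-MEM with 10% FBS and penicillin/streptomycin, 37 °C, 5% CO2. Seeded, allowed to adhere overnight, then incubated with compound for 72 h. CCK-8 added for 2 h, then A450 read. Mitomycin was the positive control. Duplicate experiments.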
Background: Formazan colour is commonly taken as a measure of viable cells.

Another assay has as its system HepG2. Kind of assay: Antiproliferative activity against human HepG2 cells assessed as inhibition of cell proliferation after 72 hrs by CCK8 assay. The note with it: HepG2, 72 h. Summed up:
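HepG2 cells maintained in DMEM with 10% FBS and penicillin/streptomycin at 37 °C, 5% CO2. After overnight adherence, compound exposure lasted 72 h. Viable cells detected with CCK-8 (2 h incubation) by absorbance at 450 nm. Positive control was mitomycin. Assays in duplicate.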

The next assay deals with A549. The assay is described as follows: Antiproliferative activity against human A549 cells assessed as inhibition of cell proliferation after 72 hrs by CCK8 assay. The note with it: A549, 72 h. Summed up: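 A549 cells grown in RPMI 1640 with 10% FBS and penicillin/streptomycin at 37 °C, 5% CO2. Cells adhered overnight, then treated with compound for 72 h. CCK-8 added for 2 h at 37 °C, absorbance read at 450 nm. Mitomycin served as positive control. Run in duplicate.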

The test system of assay [1] is HUVEC. Kind of assay: Antiangiogenic activity against human HUVEC assessed as inhibition of endothelial cell tube formation at 1 ug/ml after 22 hrs by Matrigel assay. Summed up:
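HUVECs (passages 2–6) seeded at 25 000 cells/well onto a Matrigel layer and exposed to compound for 22 h; images taken 22 h after plating at ×40. Capillary tube formation scored as total length of capillary structures in two representative fields per experiment. Colchicine served as positive control.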

The subject of assay [2] is HUVEC. Kind of assay: Antiproliferative activity against human HUVEC assessed as inhibition of cell proliferation after 72 hrs by CCK8 assay. Summed up: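 HUVECs at passages 2–6 grown in endothelial cell medium with 0.03 mg/mL endothelial cell growth supplement, 10% FBS, 0.1 mg/mL heparin and penicillin/streptomycin. Cells adhered overnight, then compound added for 72 h at 37 °C, 5% CO2. CCK-8 added for 2 h and absorbance read at 450 nm. Mitomycin positive control; duplicates.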

As to `C[C@@H]1C(=O)O[C@@H]2C[C@@]3(C)CCC[C@H](C)C3=C[C@H]12`, the IC50 – broadly, the concentration that inhibits the measured activity by half – was greater than 50 µg/mL in the assay with HT-1080, greater than 50 µg/mL with HepG2 and 24.8 µg/mL (≈ 106 µM) in the assay on A549.

Take `C[C@@H]1CCC[C@]2(C)C[C@@H]3OC(=O)C(CO)=C3C=C12` [MACROPHYLLILACTONE E]: the IC50 with HT-1080 came to 28.5 µg/mL (≈ 115 µM); with HepG2, 31.2 µg/mL (≈ 126 µM); in the assay with A549, 16.2 µg/mL (≈ 65.3 µM).

For the molecule `C[C@@H]1C(=O)O[C@@H]2C[C@@]3(C)CCC[C@H](C)C3=C[C@]12O` [RACEMOSALACTONE C], the 50% inhibitory concentration (IC50) was greater than 50 µg/mL in the assay with HT-1080, greater than 50 µg/mL with HepG2 and 27.8 µg/mL (≈ 111 µM) in the assay on A549.

Regarding `C=C1C(=O)O[C@@H]2C[C@@]3(C)CCCC(C)=C3C[C@H]12` [ALLOALANTOLACTONE], the IC50 is 3.87 µg/mL (≈ 16.7 µM) in the assay on HT-1080, 3.57 µg/mL (≈ 15.4 µM) in the assay with HepG2 and 2.67 µg/mL (≈ 11.5 µM) in the assay on A549.

`C[C@H]1C(=O)O[C@@H]2CC3=C[C@@H](O)C[C@H](C)[C@@]3(C)C[C@@H]21` [RACEMOSALACTONE E]: the IC50 in the assay with HT-1080 was greater than 50 µg/mL; with HepG2, greater than 50 µg/mL; in the assay on A549, 38.6 µg/mL (≈ 154 µM).

As to `C=C1C[C@H](O)C[C@]2(C)C[C@H]3OC(=O)[C@H](C)[C@H]3C[C@@H]12`, the IC50 in the assay with HT-1080, in the assay on HepG2 and in the assay on A549 was greater than 50 µg/mL in each case.

Consider `C=C1C(=O)O[C@@H]2C[C@@]3(C)CCC[C@]4(CO4)[C@@H]3C[C@H]12`, for which the figures for the half-inhibitory concentration (IC50) in the assay with HT-1080, in the assay on HepG2 and with A549 were 3.51 µg/mL (≈ 14.1 µM), 3.78 µg/mL (≈ 15.2 µM) and 2.65 µg/mL (≈ 10.7 µM), respectively.

As to `C[C@@H]1C2=C[C@H]3[C@@H](C[C@@]2(C)CC[C@@H]1O)OC(=O)[C@@H]3C`, the IC50 with HT-1080, in the assay on HepG2 and with A549 was greater than 50 µg/mL in each case.

Consider `C[C@@H]1C(=O)O[C@@H]2C[C@@]3(C)C[C@@H](O)C[C@H](C)C3=C[C@H]12`, for which the IC50 turned out to be 20.1 µg/mL (≈ 80.3 µM) in the assay with HT-1080, 26.1 µg/mL (≈ 104 µM) in the assay on HepG2 and 24.8 µg/mL (≈ 99.1 µM) in the assay on A549.

Consider `C=C1C(=O)O[C@@H]2C[C@@]3(C)CCCC(=C)[C@@H]3C[C@H]12` [ISOALANTOLACTONE], for which the inhibition entry in the assay on HUVEC [1] was “Active”. Besides, the IC50 with HUVEC [2] is 2.5 µg/mL (≈ 10.8 µM); in the assay with HT-1080, 0.795 µg/mL (≈ 3.42 µM); in the assay on HepG2, 1.77 µg/mL (≈ 7.62 µM); with A549 it was 0.38 µg/mL (≈ 1.64 µM).

Regarding `C=C1C(=O)O[C@@H]2C[C@@]3(C)CCC[C@H](C)C3=C[C@H]12` [HELENINE], the inhibition result with HUVEC [1] is “Active”. For the same molecule, the IC50 with HUVEC [2] was 2.4 µg/mL (≈ 10.3 µM); in the assay on HT-1080, 0.696 µg/mL (≈ 3 µM); in the assay with HepG2, 1.3 µg/mL (≈ 5.6 µM); in the assay with A549 it was 0.55 µg/mL (≈ 2.37 µM).

Consider `CC1=C2C[C@@H]3[C@H](C)C(=O)O[C@@H]3C[C@@]2(C)CCC1=O`, for which the values for the 50% inhibitory concentration (IC50) with HT-1080, in the assay with HepG2 and in the assay with A549 were greater than 50 µg/mL, greater than 50 µg/mL and 22.5 µg/mL (≈ 90.8 µM), respectively.

As for `C[C@H]1CCC[C@]2(C)C[C@H]3OC(=O)[C@](C)(O)[C@H]3C=C12`, the IC50 in the assay with HT-1080, in the assay on HepG2 and with A549 was greater than 50 µg/mL in each case.

Regarding `C[C@@H]1C(=O)O[C@@H]2C[C@@]3(C)CCC[C@]4(CO4)[C@@H]3C[C@H]12`, the IC50 with HT-1080, in the assay on HepG2 and in the assay on A549 was greater than 50 µg/mL each time.

As to `C[C@@H]1C2=C[C@H]3[C@@H](C[C@@]2(C)CC[C@@H]1O)OC(=O)[C@@]3(O)CCl` [RACEMOSALACTONE B], the IC50 was greater than 50 µg/mL in the assay on HT-1080, greater than 50 µg/mL in the assay on HepG2 and 37.3 µg/mL (≈ 124 µM) in the assay with A549.

With `C=C1C(=O)O[C@@H]2C[C@@]3(C)CCCC(=C)[C@]3(O)C[C@H]12` [TELEKIN], the 50% inhibitory concentration (IC50) in the assay on HT-1080 is 3.5 µg/mL (≈ 14.1 µM); in the assay on HepG2, 8.14 µg/mL (≈ 32.8 µM); in the assay on A549, 4.27 µg/mL (≈ 17.2 µM).

Take `C=C1C(=O)O[C@@H]2C[C@@]3(C)CCC[C@H](C)[C@@]34O[C@H]4[C@H]12`: the figures for the IC50 in the assay on HT-1080, in the assay with HepG2 and in the assay with A549 were 1.32 µg/mL (≈ 5.32 µM), 2.73 µg/mL (≈ 11 µM) and 1.59 µg/mL (≈ 6.4 µM), respectively.

Regarding `C=C1CCC[C@]2(C)C[C@H]3OC(=O)[C@@H](C)[C@H]3C[C@@H]12` [DIHYDROISOALANTOLACTONE], the 50% inhibitory concentration (IC50) in the assay on HT-1080, in the assay on HepG2 and in the assay on A549 was greater than 50 µg/mL each time.

For the molecule `C=C1C(=O)O[C@@H]2C[C@@]3(C)CCC[C@H](C)[C@]3(O)C[C@H]12` [RACEMOSALACTONE A], the half-inhibitory concentration (IC50) in the assay with HT-1080 worked out at 1.88 µg/mL (≈ 7.51 µM); with HepG2, 2.76 µg/mL (≈ 11 µM); in the assay with A549, 1.51 µg/mL (≈ 6.03 µM).

Turning to `C[C@@H]1C(=O)O[C@@H]2C[C@@]3(C)CCC[C@H](C)[C@@]34O[C@H]4[C@H]12` [DIHYDROEPOXYALANTOLACTONE], the results for the IC50 with HT-1080, in the assay with HepG2 and in the assay with A549 were 17.4 µg/mL (≈ 69.5 µM), 25.3 µg/mL (≈ 101 µM) and 16.2 µg/mL (≈ 64.8 µM), respectively.

In the case of `C=C1C(=O)O[C@@H]2C[C@@]3(C)CC[C@@H](O)C(=C)[C@@H]3C[C@H]12` [ISOTELEKIN], the half-inhibitory concentration (IC50) in the assay with HT-1080 came to 2.44 µg/mL (≈ 9.83 µM); in the assay on HepG2 it was 4.19 µg/mL (≈ 16.9 µM); in the assay with A549, 1.47 µg/mL (≈ 5.92 µM).

`C=C1C[C@H](O)C[C@]2(C)C[C@H]3OC(=O)[C@@H](C)[C@H]3C[C@@H]12`: the IC50 with HT-1080, in the assay on HepG2 and in the assay on A549 was greater than 50 µg/mL each time.

Turning to `CO[C@@]12[C@H](COC(N)=O)C3=C(C(=O)C(C)=C(N)C3=O)N1C[C@@H]1N[C@@H]12` [MITOMYCIN], the IC50 in the assay with HT-1080 came out at 0.15 µg/mL (≈ 0.449 µM); with HepG2, 0.14 µg/mL (≈ 0.419 µM); with A549, 0.54 µg/mL (≈ 1.62 µM).

Take `C=C1C[C@H](O)C[C@]2(C)C[C@H]3OC(=O)[C@](C)(O)[C@H]3C[C@@H]12` [RACEMOSALACTONE D]: the IC50 in the assay on HT-1080, in the assay on HepG2 and in the assay with A549 was greater than 50 µg/mL each time.
